Key:
[1] = molecular target: T1, Muscarinic acetylcholine receptor M4 (Homo sapiens, UniProt P08173); assay: Binding affinity to human cloned muscarinic receptor M4 expressed in CHO cells; type: cell-based
T1 sequence (P08173 whole entry): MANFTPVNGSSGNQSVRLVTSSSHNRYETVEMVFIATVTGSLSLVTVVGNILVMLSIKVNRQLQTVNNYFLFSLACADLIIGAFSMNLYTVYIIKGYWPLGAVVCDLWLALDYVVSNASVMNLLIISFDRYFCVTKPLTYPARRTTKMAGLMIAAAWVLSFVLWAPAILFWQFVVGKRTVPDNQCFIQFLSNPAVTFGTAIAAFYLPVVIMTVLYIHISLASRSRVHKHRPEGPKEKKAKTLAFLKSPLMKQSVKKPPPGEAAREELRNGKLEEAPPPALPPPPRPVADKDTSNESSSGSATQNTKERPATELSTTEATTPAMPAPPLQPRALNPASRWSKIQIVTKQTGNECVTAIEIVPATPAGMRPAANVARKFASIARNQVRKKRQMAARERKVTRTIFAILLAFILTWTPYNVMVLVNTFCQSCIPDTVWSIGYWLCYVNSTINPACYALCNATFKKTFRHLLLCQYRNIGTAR

[2] = molecular target: Muscarinic acetylcholine receptor M3 (Cavia porcellus) (UniProt Q8VH26); assay: (§1) Antagonist activity at muscarinic receptor M3 assessed as contraction of guinea pig ileum; type: functional, tissue-based; conditions: filed as antagonist
Chain of Muscarinic acetylcholine receptor M3 (Cavia porcellus) (Q8VH26 1-587): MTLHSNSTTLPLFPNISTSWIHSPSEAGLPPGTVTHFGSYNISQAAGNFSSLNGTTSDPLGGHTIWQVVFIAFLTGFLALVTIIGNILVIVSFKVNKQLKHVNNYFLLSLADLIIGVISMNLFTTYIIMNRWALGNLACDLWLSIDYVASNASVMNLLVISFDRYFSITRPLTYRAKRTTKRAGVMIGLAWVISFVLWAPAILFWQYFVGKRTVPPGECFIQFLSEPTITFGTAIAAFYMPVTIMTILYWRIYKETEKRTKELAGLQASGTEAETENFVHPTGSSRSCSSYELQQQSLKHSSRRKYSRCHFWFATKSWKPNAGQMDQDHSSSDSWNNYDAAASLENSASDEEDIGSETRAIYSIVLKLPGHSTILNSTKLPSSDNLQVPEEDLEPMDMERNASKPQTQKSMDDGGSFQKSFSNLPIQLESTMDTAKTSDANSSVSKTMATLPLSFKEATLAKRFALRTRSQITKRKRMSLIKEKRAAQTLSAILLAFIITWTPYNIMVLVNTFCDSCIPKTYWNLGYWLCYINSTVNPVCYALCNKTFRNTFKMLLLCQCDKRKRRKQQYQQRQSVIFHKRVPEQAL
How it was run: (§2)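 Isolated guinea pig tissue preparations (stimulated left atria, ileum, lung strips), run in vitro by a previously described protocol, with the ileum method slightly modified. Agonist dose–response curves were recorded before and after one or two antagonist concentrations. pKb = log(DR−1) − log[B], where DR is the ratio of agonist ED50 after/before antagonist. Some cases were expressed as pA2 from Schild plots constrained to slope −1.0.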

[3] = tested on: Muscarinic acetylcholine receptor M2 (Cavia porcellus); assay: Antagonist activity at muscarinic receptor M2 assessed as contraction of electrically-stimulated guinea pig left atria; conditions: for pKb: filed as antagonist; for Kb: read-out: pA2 (converted)
[4] = molecular target: T2, Muscarinic acetylcholine receptor M2 (Homo sapiens, UniProt P08172); assay: Binding affinity to human cloned muscarinic receptor M2 expressed in CHO cells; type: cell-based
T2 sequence (P08172 whole entry): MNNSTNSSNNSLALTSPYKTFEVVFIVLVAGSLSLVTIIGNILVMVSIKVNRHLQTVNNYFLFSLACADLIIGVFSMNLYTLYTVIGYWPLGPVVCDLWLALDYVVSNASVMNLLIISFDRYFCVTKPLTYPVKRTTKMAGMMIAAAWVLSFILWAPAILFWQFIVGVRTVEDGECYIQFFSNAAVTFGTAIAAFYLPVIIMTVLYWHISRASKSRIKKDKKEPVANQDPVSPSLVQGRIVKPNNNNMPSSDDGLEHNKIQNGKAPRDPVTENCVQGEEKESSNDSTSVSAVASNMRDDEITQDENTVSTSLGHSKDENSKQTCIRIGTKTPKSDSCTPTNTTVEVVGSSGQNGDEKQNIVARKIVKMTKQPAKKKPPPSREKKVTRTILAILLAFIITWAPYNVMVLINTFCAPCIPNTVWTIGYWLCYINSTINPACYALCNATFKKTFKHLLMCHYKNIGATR
How it was run: (§3)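 Equilibrium radioligand binding on CHO cells expressing the cloned human muscarinic subtype. Affinity is reported as pKi.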

[5] = tested on: Muscarinic acetylcholine receptor M1, putative (Oryctolagus cuniculus); conditions: Vas deferens, filed as antagonist
[6] = tested on: Muscarinic acetylcholine receptor M4, putative (Cavia porcellus); assay: Antagonist activity at putative muscarinic receptor M4 assessed as contraction of electrically-stimulated guinea pig lung strips; conditions: filed as antagonist
[7] = molecular target: T3, Muscarinic acetylcholine receptor M1 (Homo sapiens, UniProt P11229); assay: Binding affinity to human cloned muscarinic receptor M1 expressed in CHO cells; type: cell-based
T3 sequence (P11229 whole entry): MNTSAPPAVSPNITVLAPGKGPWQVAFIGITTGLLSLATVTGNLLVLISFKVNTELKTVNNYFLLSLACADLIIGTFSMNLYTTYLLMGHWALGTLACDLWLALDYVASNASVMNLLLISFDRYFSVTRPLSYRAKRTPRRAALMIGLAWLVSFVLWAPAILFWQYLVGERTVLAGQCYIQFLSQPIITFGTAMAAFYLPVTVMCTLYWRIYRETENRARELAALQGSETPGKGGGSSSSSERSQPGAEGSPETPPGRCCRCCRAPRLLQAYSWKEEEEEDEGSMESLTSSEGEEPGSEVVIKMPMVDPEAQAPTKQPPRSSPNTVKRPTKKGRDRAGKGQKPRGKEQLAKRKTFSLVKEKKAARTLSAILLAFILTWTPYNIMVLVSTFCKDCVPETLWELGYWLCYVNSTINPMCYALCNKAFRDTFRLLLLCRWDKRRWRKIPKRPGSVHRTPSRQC

[8] = molecular target: Muscarinic acetylcholine receptor M3 (Homo sapiens, UniProt P20309); assay: Binding affinity to human cloned muscarinic receptor M3 expressed in CHO cells; type: cell-based
Chain of Muscarinic acetylcholine receptor M3 (Homo sapiens, UniProt P20309) (P20309 whole entry): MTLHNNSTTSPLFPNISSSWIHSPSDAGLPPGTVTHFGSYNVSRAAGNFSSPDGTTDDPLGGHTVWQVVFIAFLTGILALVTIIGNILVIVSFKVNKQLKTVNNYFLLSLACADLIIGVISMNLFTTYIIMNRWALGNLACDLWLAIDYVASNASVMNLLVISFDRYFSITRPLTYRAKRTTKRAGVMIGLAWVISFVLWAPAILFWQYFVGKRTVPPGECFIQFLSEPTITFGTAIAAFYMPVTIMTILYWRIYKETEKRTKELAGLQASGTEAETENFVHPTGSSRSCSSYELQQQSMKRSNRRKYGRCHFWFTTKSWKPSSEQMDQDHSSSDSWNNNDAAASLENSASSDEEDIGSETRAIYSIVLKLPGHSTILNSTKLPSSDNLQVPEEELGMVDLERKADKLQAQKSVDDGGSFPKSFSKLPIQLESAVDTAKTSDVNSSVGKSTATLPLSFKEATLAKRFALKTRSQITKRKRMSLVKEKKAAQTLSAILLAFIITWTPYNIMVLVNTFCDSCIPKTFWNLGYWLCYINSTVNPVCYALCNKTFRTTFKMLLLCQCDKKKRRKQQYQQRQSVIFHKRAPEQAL

[9] = molecular target: T4, Muscarinic acetylcholine receptor M5 (Homo sapiens, UniProt P08912); assay: Binding affinity to human cloned muscarinic receptor M5 expressed in CHO cells; type: cell-based; how it was run: as §3
T4 sequence (P08912 whole entry): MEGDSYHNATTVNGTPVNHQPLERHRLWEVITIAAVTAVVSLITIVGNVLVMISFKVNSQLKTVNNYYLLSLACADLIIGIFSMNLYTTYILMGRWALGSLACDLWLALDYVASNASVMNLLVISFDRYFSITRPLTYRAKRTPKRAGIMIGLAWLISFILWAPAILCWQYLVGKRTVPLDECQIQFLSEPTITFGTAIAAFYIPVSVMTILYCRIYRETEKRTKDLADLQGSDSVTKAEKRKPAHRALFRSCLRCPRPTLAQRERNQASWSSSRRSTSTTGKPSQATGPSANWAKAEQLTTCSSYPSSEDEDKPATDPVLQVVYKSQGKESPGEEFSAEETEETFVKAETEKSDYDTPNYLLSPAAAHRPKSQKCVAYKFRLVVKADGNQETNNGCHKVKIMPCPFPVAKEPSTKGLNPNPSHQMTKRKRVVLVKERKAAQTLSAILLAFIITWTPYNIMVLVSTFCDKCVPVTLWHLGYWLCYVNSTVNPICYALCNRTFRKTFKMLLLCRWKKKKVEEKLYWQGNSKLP

[10] = molecular target: Muscarinic acetylcholine receptor M3 (Cavia porcellus, UniProt Q8VH26); assay: as §1; type: functional, tissue-based; conditions: read-out: pA2 (converted); how it was run: as §2
Chain of Muscarinic acetylcholine receptor M3 (Cavia porcellus, UniProt Q8VH26) (Q8VH26 whole entry): as the sequence (Q8VH26 1-587) above

Row | SMILES | Ki [1] | pKb [2] | pKb [3] | Ki [4] | pKb [5] | pKb [6] | Ki [7] | Ki [8] | Ki [9] | Kb [3] | Kb [10]
1 | CN1CCC[C@@H]1[C@@H]1CSC(c2ccccc2)(c2ccccc2)O1 | 2 nM (antagonist) | 8.44 | 7.97 | 2.75 nM (antagonist) | 8.66 | 6.06 | 0.759 nM (antagonist) | 2.45 nM (antagonist) | 3.24 nM (antagonist) | – | –
2 | CN1CCC[C@@H]1[C@@H]1CS[C@@](c2ccccc2)(C2CCCCC2)O1 | 1.26 nM (antagonist) | 7.65 | 7.13 | 4.47 nM (antagonist) | 7.95 | 5.98 | 0.912 nM (antagonist) | 1.45 nM (antagonist) | 1.2 nM (antagonist) | – | –
3 | C[N+](C)(C)C[C@@H]1CS[C@@](c2ccccc2)(C2CCCCC2)O1 | 6.17 nM (antagonist) | 8.79 | 8.47 | 7.59 nM (antagonist) | 8.81 | 6.24 | 1.1 nM (antagonist) | 1.78 nM (antagonist) | 2.82 nM (antagonist) | – | –
4 | C[N+]1(C)CCC[C@H]1[C@H]1CS[C@](c2ccccc2)(C2CCCCC2)O1 | 0.871 nM (antagonist) | 8.5 | – | 0.776 nM (antagonist) | 9.52 | 7.47 | 0.251 nM (antagonist) | 0.589 nM (antagonist) | 0.2 nM (antagonist) | 4.27 nM (antagonist) | –
5 | C[N+]1(C)CCC[C@H]1[C@H]1CS[C@@](c2ccccc2)(C2CCCCC2)O1 | 0.871 nM (antagonist) | 9.66 | – | 0.955 nM (antagonist) | 9.97 | 7.99 | 0.117 nM (antagonist) | 0.339 nM (antagonist) | 0.107 nM (antagonist) | 1 nM (antagonist) | –
6 | C[N+]1(C)CCC[C@@H]1[C@@H]1CS[C@@](c2ccccc2)(C2CCCCC2)O1 | 0.708 nM (antagonist) | 8.79 | 8.6 | 0.832 nM (antagonist) | 9.53 | 6.47 | 0.501 nM (antagonist) | 0.912 nM (antagonist) | 0.776 nM (antagonist) | – | –
7 | CN1CCC[C@H]1[C@H]1CSC(c2ccccc2)(c2ccccc2)O1 | 3.31 nM (antagonist) | 8.05 | 7.58 | 4.9 nM (antagonist) | 7.93 | 6.41 | 3.47 nM (antagonist) | 5.25 nM (antagonist) | 5.62 nM (antagonist) | – | –
8 | C[N+]1(C)CCC[C@@H]1[C@@H]1CS[C@](c2ccccc2)(C2CCCCC2)O1 | 1.82 nM (antagonist) | 8.84 | 8.54 | 1.48 nM (antagonist) | 8.49 | 6.55 | 0.955 nM (antagonist) | 4.9 nM (antagonist) | 3.24 nM (antagonist) | – | –
9 | C[N+]1(C)[C@@H]2C[C@@H](OC(=O)[C@H](CO)c3ccccc3)C[C@H]1[C@@H]1O[C@@H]12 [METHSCOPOLAMINE] | – | – | – | – | – | – | – | – | – | – | 0.617 nM (antagonist)
10 | C[N+]1(C)CCC[C@@H]1[C@@H]1CSC(c2ccccc2)(c2ccccc2)O1 | 3.47 nM (antagonist) | 8.26 | 7.76 | 3.39 nM (antagonist) | 8.49 | 6.52 | 2.34 nM (antagonist) | 5.01 nM (antagonist) | 3.47 nM (antagonist) | – | –
11 | CN1CCC[C@@H]1[C@@H]1CS[C@](c2ccccc2)(C2CCCCC2)O1 | 1 nM (antagonist) | 8.55 | 8.07 | 1.07 nM (antagonist) | 9.16 | 6.03 | 0.347 nM (antagonist) | 2.19 nM (antagonist) | 2 nM (antagonist) | – | –
12 | CN1CCC[C@H]1[C@H]1CS[C@](c2ccccc2)(C2CCCCC2)O1 | 1.2 nM (antagonist) | 7.7 | 6.91 | 4.27 nM (antagonist) | 8.32 | 5.92 | 1.48 nM (antagonist) | 1.7 nM (antagonist) | 2 nM (antagonist) | – | –
13 | C[N+]1(C)CCC[C@H]1[C@H]1CSC(c2ccccc2)(c2ccccc2)O1 | 0.468 nM (antagonist) | 9.16 | 8.78 | 0.468 nM (antagonist) | 9.56 | 7.79 | 0.295 nM (antagonist) | 0.741 nM (antagonist) | 0.407 nM (antagonist) | – | –
14 | CN1CCC[C@H]1[C@H]1CS[C@@](c2ccccc2)(C2CCCCC2)O1 | 2.34 nM (antagonist) | 8.92 | 8.82 | 2.75 nM (antagonist) | 7.41 | 6.22 | 1.38 nM (antagonist) | 0.891 nM (antagonist) | 1.35 nM (antagonist) | – | –

— ChEMBL document CHEMBL1142937, “Synthesis, affinity profile, and functional activity of muscarinic antagonists with a 1-methyl-2-(2,2-alkylaryl-1,3-oxathiolan-5-yl)pyrrolidine structure” (J Med Chem, 2007)
